Screening data from PubChem BioAssay.
This is a sample that favours compounds with a hit; in the whole collection about 11% have one here.
SF-1 act – SF-1 (human) activation; Q13285; CHO-K1 Gal4-SF-1 LBD luciferase reporter; % increase over DMSO SF-1-specific signal; activation, % at 10 µM; 65,000 tested, 1.9% active; AID 522;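 active means activation above the mean activation of all tested compounds plus 3 SD, cut at about 50% in these data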
Target sequence (Q13285 whole entry, looked up, the tested form may be a part): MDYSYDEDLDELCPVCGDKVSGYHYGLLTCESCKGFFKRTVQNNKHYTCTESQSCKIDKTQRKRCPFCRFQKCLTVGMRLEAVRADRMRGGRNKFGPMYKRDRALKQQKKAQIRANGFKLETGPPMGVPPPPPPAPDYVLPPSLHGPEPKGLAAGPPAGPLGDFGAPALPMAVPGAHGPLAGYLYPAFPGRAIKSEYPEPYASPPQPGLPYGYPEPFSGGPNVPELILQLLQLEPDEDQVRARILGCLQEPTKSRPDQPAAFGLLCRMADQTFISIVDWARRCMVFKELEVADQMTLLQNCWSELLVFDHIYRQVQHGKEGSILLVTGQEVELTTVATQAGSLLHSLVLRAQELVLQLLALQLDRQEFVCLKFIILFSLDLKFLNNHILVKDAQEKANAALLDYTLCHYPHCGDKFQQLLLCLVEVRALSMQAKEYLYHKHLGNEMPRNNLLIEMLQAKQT
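Assay system: CHO-K1 cells co-transfected with Gal4 DBD–human SF-1 LBD, 5xGal4 luciferase reporter / Input: 4,000 cells per well / Incubation: 20 h compound exposure at 37 °C after 1 h cell settling / Detection: SteadyLite luciferase luminescence / Control set: DMSO negative control and −SF1 background wells / Replication: one test per compound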
D1 mod – allosteric modulators of human D1 dopamine receptor | 58,000 tested, 5.9% active | HEK293 D1, CRE-luciferase, dopamine EC30 potentiation; actives deviate in either direction | B-score at 10 µM;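 active means luminescence count or its row- and column-corrected plate score outside the 99.7% band of the plate's sample wells, on either side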
mHtt clearance – mutant huntingtin protein clearance | HeLa Exon1htt(103Q)mCFP, aggregate imaging; zero = plate's median compound well | inhibition, % at 1.5 µM | 47,000 tested, 0.42% active;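 active means inhibition of aggregate fluorescence above about 70%, also judged a hit by eye on the cell image, limit read from the data, passing the limit was not always enough; inconclusive means no rule stated for this call; inactive means not judged a hit on image review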;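 further: cells exposed to compound for three days before fixation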
RORA act – activates the human nuclear receptor RORA. CHO-K1 Gal4-RORA LBD luciferase reporter, luminescence; percent increase over mock-subtracted basal signal. 65,000 tested, 1.5% active. activation, % at 10 µM. P35398;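 active means activation above the mean of all tested compounds plus 3 SD, cut at about 49% in these data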;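 further: 0% = DMSO-treated RORA cells and 100% = added signal equal to DMSO minus mock-transfected cells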
M1 agonist – M1 muscarinic receptor agonism | 64,000 tested, 3% active | CHO-M1 cells, Fluo-4 calcium fluorescence, agonist mode; hits give high values | AID 626 | B-score at 10 µM;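 active means fluorescence rise, raw or as B-score row- and column-corrected plate score, outside the 99.7% band of its plate's samples, either direction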
M1 antag – antagonists of rat M1 muscarinic receptor; 64,000 tested, 3.4% active; P08482; CHO-M1 cells, Fluo-4 calcium, ACh EC80 antagonist mode; hits give low values; B-score at 10 µM;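 active means calcium fluorescence response, raw or row-and-column corrected B-score, differing from the plate sample mean either way at a set confidence level, mostly lower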
M1 ag confirm – confirmation of rat M1 muscarinic receptor agonists. shares compounds with M1 agonist. AID 1488. CHO-M1 cells, Fluo-4 calcium fluorescence, agonist mode; actives lie on both sides. 1,700 tested, 19% active. fluorescence change (max-min) at 10 µM;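 active means fluorescence change differs from the solvent-only DMSO control mean at a set confidence level in both duplicate runs; inconclusive means differs from solvent-only control mean in just one of two runs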;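 further: an EC20 dose of acetylcholine follows compound addition during the same imaging run; raw fluorescence intensity difference in instrument units with no normalization to controls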
M4 ag counter – activates rat M4 receptor in counter-screen for M1 agonists; shares compounds with M1 agonist; CHO M4/Gqi5 cells, Fluo-4 calcium fluorescence, agonist mode; actives lie on both sides; fluorescence change (max-min) at 10 µM; 1,700 tested, 9% active; AID 1741;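 active means fluorescence change differing from the plate's solvent-only control wells at 99.7% confidence in both duplicates, whether higher or lower; inconclusive means differs from solvent controls in only one of two duplicates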
An asterisk follows results filed as active; ? = inconclusive; . = not tested or not shown.

SMILES | SF-1 act | D1 mod | mHtt clearance | RORA act | M1 agonist | M1 antag | others
CCOC(=O)N1CCC(N2Cc3cccc(C(=O)Nc4ccc(OC)c(OC)c4)c3C2=O)CC1 | 54.1* | -2.16* | 2.9 | 19.0 | 9.02* | -3.96* | M1 ag confirm=-28.8;M4 ag counter=-36.5
COc1ccc(-n2c(Cc3cc(=O)[nH]c(=O)[nH]3)nnc2SCC(=O)N2CCCC2)cc1 | -8.9 | 0.00319 | -198.1 | -13.0 | 3.52* | 0.155 | M1 ag confirm=-8.33;M4 ag counter=-18.2
O=C(O)c1ccccc1-c1ccc(/C=c2\sc3nc4cc(Br)cnc4n3c2=O)o1 | . | -0.129 | . | . | 52.8* | -0.467 | M1 ag confirm=136*;M4 ag counter=?
O=C1C2CC=CCC2C(=O)N1CNc1ccccc1 (centres undefined) | . | . | -29.9 | . | . | .
CSc1nc(C)cc(SCCO)n1 | -6.3 | 1.52 | 12.0 | -8.5 | -0.411 | 0.404
COc1ccc(-c2cc(C(=O)N3CCOCC3)c3cc(C)ccc3n2)cc1 | 3.2 | -1.52 | -1.4 | 7.9 | 4.07* | -0.329 | M1 ag confirm=-9;M4 ag counter=-33.2
COc1cccc(-c2cn3nc4c(nc3n2)CCCC4)c1 | 41.1 | -4.82* | -61.8 | 44.5 | 0.0745 | 0.391
O=C(O)/C(=C\c1ccco1)NC(=O)c1cccc2ccccc12 | . | . | 18.3 | . | . | .
COCCCN(C(=O)c1ccco1)c1nc(-c2cc(OC)ccc2OC)cs1 | -14.7 | 0.049 | 45.9 | -14.7 | -0.423 | -0.462
COc1ccc(N=c2oc3cc(O)ccc3cc2C(=O)NCC2CCCO2)c(OC)c1 (centres undefined) | 12.3 | 0.0959 | . | -14.0 | -0.665 | 0.904
Cc1onc(-c2ccccc2)c1C(=O)Nc1nc(-c2cc(F)ccc2F)cs1 | 53.6* | . | . | 17.8 | 0.411 | 0.663
CCOc1cc(C(=O)Nc2ccc(N3CCN(S(C)(=O)=O)CC3)cc2)cc(OCC)c1OCC | -5.8 | 0.731 | -31.1 | -4.7 | 0.0102 | 0.0551
CN(C)/C=c1\sc2c(C#N)cc(C(=O)c3ccc(Br)cc3)n2c1=O | 4.8 | 1.18 | . | 21.6 | 75.2* | 0.228 | M1 ag confirm=278*;M4 ag counter=714*
CN(C(=O)Cn1c(=O)n(CCCCC(=O)NC2CCCC2)c(=O)c2ccccc21)C1CCCCC1 | -3.1 | 0.00735 | 0.8 | -24.2 | 0.564 | 0.473
CSc1ccccc1C(=O)NCc1ccc2c(c1)OCO2 | -14.5 | 0.0676 | 59.8 | -12.8 | 0.0291 | 0.287
CC1=C(C#N)C(=O)N(C)C(C)(C)C1 | -8.0 | 0.945 | . | 15.1 | 19.3* | -0.0181 | M1 ag confirm=-10.4;M4 ag counter=-33.3
Cc1cccc(OCCCCCn2ccnc2)c1 | 12.2 | -0.522 | -17.2 | 9.1 | 4.53* | -0.477 | M1 ag confirm=37.4;M4 ag counter=-44.9
C=CCn1c(C)cc(C(=O)CSc2nnc(NCc3ccccc3)s2)c1C | 59.0* | 0.0351 | -26.3 | 32.2 | -0.0652 | 1.88*
CCOc1ccc(CCNC(=O)C2CCC(=O)N2C2CCCCC2)cc1OCC (centres undefined) | -3.5 | 0.647 | . | 0.5 | 1.31 | 0.442
c1ccc(CCCc2nc(-c3ccccn3)no2)cc1 | 56.8* | -1.32 | -27.7 | 50.3* | -0.332 | -1.75
Cc1ccc(-c2noc(CCC(=O)NCCCN3CCN(c4cccc(Cl)c4)CC3)n2)cc1 | -9.5 | -3.93* | -96.0 | 4.1 | 4.38* | -3.74* | M1 ag confirm=?;M4 ag counter=-45.8
COc1ccccc1NC(=O)CN1C(=O)C2(OCCCO2)c2ccccc21 | -6.6 | -2.64* | . | 5.4 | -0.856 | -0.602
O=S(=O)(NCc1ccccc1)c1ccc2c(c1)OCCO2 | -1.5 | 0.146 | . | 15.1 | 7.43* | 0.78 | M1 ag confirm=-4.62;M4 ag counter=-9.38
O=[n+]1c2c(n([O-])c3cc(F)c(N4CCCC4)cc31)CCC2 | 27.4 | 0.228 | -0.3 | -11.2 | 91.8* | 0.514 | M1 ag confirm=632*;M4 ag counter=549*
CCOc1ccc(-c2nnn(CC(=O)N3CCCC3)n2)cc1OCC | . | . | -16.4 | . | . | .
SMILES | SF-1 act | D1 mod | mHtt clearance | RORA act | M1 agonist | M1 antag | others
Cc1ccc(-c2csc3nc(C)n(-n4c(C)ccc4C)c(=O)c23)o1 | -14.7 | 0.517 | 7.3 | -15.9 | 0.17 | -0.69
COc1ccc(C2=CC(c3c(C)nn(-c4ccccc4)c3Cl)n3nnnc3N2)cc1OC (centres undefined) | -8.8 | 1.96 | . | -5.2 | 5.49* | 1.77 | M1 ag confirm=37.7;M4 ag counter=8.5
Nc1c(C(=O)NC2CCCCC2)nsc1C(=O)OCC(=O)NC1CCCCC1 | -0.2 | -1.62 | -28.4 | -5.7 | 0.332 | 0.0215
Cc1oc(-c2ccc(Cl)cc2)nc1CN1CCCC(C(=O)N2CCN(C(=O)c3ccco3)CC2)C1 (centres undefined) | -13.1 | -3.31* | . | -3.3 | 3.97* | -1.57 | M1 ag confirm=-7.46;M4 ag counter=-43.6
CN1CCc2c(sc3c2c(=O)n(-c2ccccc2)c2nncn32)C1 | -5.4 | -0.758 | -7.5 | -4.3 | -0.512 | -0.0729
O=C(c1ccco1)N1CCN(CC(O)Cn2c3ccccc3c3ccccc32)CC1 (centres undefined) | 5.3 | -0.0154 | . | -4.4 | 3.76 | -0.0156
COc1ccccc1-c1nnc(SCC(=O)NCc2c(C)c(Cl)cc(C(C)C)c2O)o1 | -0.8 | -0.743 | 10.2 | 4.3 | 0.344 | 0.065
CCC(=O)Nc1ccc(NC(=O)c2ccco2)c(OC)c1 | 12.4 | 0.0659 | -63.7 | 45.0 | -0.00763 | 0.484
COc1ccc(-c2noc(CCC(=O)NCCN3CCN(c4ccccc4F)CC3)n2)cc1 | -5.3 | -2.8* | . | -5.8 | 5.02* | -1.62 | M1 ag confirm=-14.3;M4 ag counter=-62.4
O=[n+]1c2c(n([O-])c3cc(F)c(N4CCCC4)cc31)CCCC2 | 21.8 | -0.712 | 34.5 | 7.8 | 188* | 0.9 | M1 ag confirm=593*;M4 ag counter=561*
CCOC(=O)N1CCN(C(=O)c2cccn3c(=O)c4sccc4nc23)CC1 | 0.3 | -0.0508 | 15.7 | -16.0 | -1.2 | 0.0147
O=C(Nc1ccc2nc(-c3ccco3)c(-c3ccco3)nc2c1)N1CCCCCC1 | 4.3 | -4.46* | . | -22.6 | 29.9* | -4.58* | M1 ag confirm=362*;M4 ag counter=?
COn1c(=O)c(-c2ccc(Cl)cc2)[n+]([O-])c2ccccc21 | -2.0 | 0.476 | 13.6 | -17.7 | -0.229 | -0.17
CCN(CC)S(=O)(=O)c1ccc(C(=O)N2CCN=C2SC)cc1 | 14.5 | -0.179 | . | -16.9 | 15.6* | 0.136 | M1 ag confirm=?;M4 ag counter=-47.4
Cc1cc(C(=O)Nc2ccccc2)oc1C | . | . | 9.0 | . | . | .
CCC1CCCCN1S(=O)(=O)c1ccc(S(=O)(=O)N(Cc2cccs2)C2CC2)cc1 (centres undefined) | -2.9 | 0.0323 | 34.4 | -11.0 | 9.7* | -1.9* | M1 ag confirm=-31.3*;M4 ag counter=-71.9*
Nc1c(C(=O)c2ccccc2)oc2ccccc12 | . | . | 35.9 | . | . | .
c1ccc(CSc2nnc(-c3c[nH]c4ccccc34)o2)cc1 | 46.0 | 0.675 | . | 79.6* | -0.0222 | 0.069
CCCC(=O)c1ccc(N2CCCCCC2)c(F)c1 | 18.3 | 0.198 | -0.1 | 24.0 | 0.113 | 0.0737
CCOc1ccccc1N1CCN(Cc2cccc(OC)c2OC)CC1 | -8.1 | -0.892 | 50.8 | -5.0 | -0.0241 | -0.216
Cc1cc(C(=O)NCCCN2CCN(C3CCCCC3)CC2)n(-c2ccccc2)n1 | -4.0 | 0.0655 | -45.6 | -17.3 | 31.7* | -0.555 | M1 ag confirm=12.9;M4 ag counter=?
CCOc1cc(S(=O)(=O)NCc2ccccn2)c(C)cc1C | -2.4 | -0.474 | . | -2.3 | 0.163 | -0.188
O=C(CSc1nnc(C2COc3ccccc3O2)o1)N1CCCc2ccccc21 (centres undefined) | -15.5 | 0.22 | . | 3.5 | 2.5* | -1.23 | M1 ag confirm=?;M4 ag counter=-25.5
COc1ccc(OC)c(-c2nc3c(C)n[nH]c(=O)c3[nH]2)c1 | -27.6 | -0.926 | -15.3 | -16.6 | -0.282 | -0.0111
